High-throughput results from PubChem.
T cruzi repl: T. cruzi replication inhibition; T. cruzi beta-gal in NIH3T3, luminescence, 90 h; inhibition, % (concentration not given with the values); 1.4% of 300,000 active;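 active = mean inhibition across valid replicates above about 55%, limit read from the data; inconclusive = mean below that limit but half or more replicates reach it; inactive = mean below it, under half of replicates reach it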;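 also: signal also drops with host cell toxicity which is not excluded here; 0% = plate median of DMSO wells and 100% = zero luminescence signal; higher percent means less beta-gal luminescence so fewer parasites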
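Assay system: NIH/3T3 fibroblasts plus reporter T. cruzi. Amount: NIH/3T3 cells, 5,000 per well. Buffer or medium: DMEM, 2% fetal bovine serum. Doses: compound pinned at 50 nL/well, DMSO. Schedule: ≥90 h infection period, 3 h prior cell attachment. Signal: luminescent β-galactosidase signal after 60 min lysis. Read-out: parasite load inhibition, %.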
HIF act: HIF pathway transcriptional activation; 0.32% of 300,000 active; U2OS HRE-luciferase reporter, luminescence; normalized: DMSO 0%, desferrioxamine 100%; AID 1910; activation, % at 7.5 µM (by protocol);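 active = mean activation of at least 10% of the iron chelator positive control signal, with at least half of replicates also reaching 10%; inconclusive = mean and replicate majority disagree about reaching 10%; inactive = mean and most replicates under 10%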
CSC inhib: blocks cancer stem cells; cancer stem cell-like cells viability, luminescence; inhibition, % at 7.5 µM; 1.1% of 300,000 active; AID 2717; in the data active = inhibition above about 75%; inconclusive = no clear call, values can overlap the other calls; tested in HMLE shEcad cells
PolyA inh: blocks polyadenylation in yeast reporter cells | 0.02% of 300,000 active | activity score, % at 12 µM | AID 1875 | S. cerevisiae SKY197-pL101 polyadenylation reporter, beta-gal luminescence; efflux-impaired pdr1/pdr3 knockout yeast; score 100 = 6 SD above DMSO;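 active = lowest replicate activity score at least 50, where 100 means six control SD above control mean; inconclusive = lowest score under 50 but half or more replicates reach 50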;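 also: yeast exposed to compound for 9 h at 30 °C; higher score means more reporter readthrough which indicates perturbed polyadenylation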
Calb FLC: C. albicans growth modulation with fluconazole | C. albicans CaCi-2 + fluconazole, Alamar Blue growth, 48 h | growth inhibition, % (no concentration beside the values) | 0.57% of 300,000 active | AID 1979;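 active = growth inhibition above about 58% in most replicates, limit read from the data, passing the limit was not always enough; inconclusive = exactly half the replicates above a set limit; inactive = most replicates below a set limit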;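 also: all wells also contain fluconazole at 8 µg/ml as a sub-toxic cotreatment; 0% = median of DMSO wells and 100% = median of geldanamycin control wells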
Beta apoptosis: beta cell apoptosis inhibition; 0.8% of 300,000 active; INS-1E cytokine-induced death, ATP luminescence, 48 h; percent of positive-control rescue, neutral wells zero; protection from apoptosis, % (concentration not given with the values); AID 435005;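 active = Every replicate reaches about 75%, or at least half do and their mean reaches it too, limit read from the data; inconclusive = At least half of replicates reach the limit but their mean does not; inactive = Under half of replicates reach the limit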;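 also: 0% = cytokine-treated negative control wells and 100% = positive control rescue; higher means more ATP so stronger rescue from cytokine killing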
Starred values were filed as active, the others as inactive; ? = inconclusive; . = no result shown. Rows were chosen to be rich in hits. Some 3.1% of all compounds tested hit in one or more screens of this group.

SMILES	T cruzi repl	HIF act	CSC inhib	PolyA inh	Calb FLC	Beta apoptosis
O=C1/C(=C/c2ccc(O)cc2)SC(=S)N1Cc1cccnc1	10	0	7	-13	3	0
CCN1CCN(C(=O)C2CCN(S(=O)(=O)N3CCC4(CC3)OCCO4)CC2)CC1	-6	0	-3	-3	-9	-2
C/C(=N\NC(=O)c1ccc(Cl)c(Cl)c1)c1ccc(Br)s1	70*	0	-10	0	-7	24
COc1ccc(C(=O)/C(=C\c2ccco2)N2C=CC=CC2=C(C#N)C#N)cc1	52	-7	53	3	26	94*
Cc1ccc(C(=O)NNC(=O)CCCCC(=O)NNC(=O)c2ccc(C)cc2)cc1	-5	-2	-14	11	-4	-7
COc1ccc(C2/C(=C(/O)c3ccc(Br)cc3)C(=O)C(=O)N2C)cc1 (stereo unspecified)	-17	-34	-11	3	1	2
O=[N+]([O-])c1ccc(S(=O)(=O)NCC(c2ccco2)N2CCc3ccccc3C2)cc1 (stereo unspecified)	61*	3	0	-4	2	-4
Cc1ccc(NC(=O)CSc2nnc(C3CC3)n2C)cc1S(=O)(=O)N1CCCCC1	.	.	.	.	.	-10
N/C(Cc1ccc(Cl)cc1)=N\OC(=O)c1cccc2ccccc12	65*	-1	5	-108	?	20
Cc1ccc(C(=O)NNC(=O)c2cc3ccccc3cc2O)cc1	0	0	17	-17	91*	-2
CSc1ccc(/C=N/Nc2ccc(Cl)c(C(=O)O)c2)cc1	-10	174*	-16	-4	-3	-16
Cc1ccc(OCCCC(=O)Nc2nc3ccccc3[nH]2)cc1	-1	3	.	1	110*	4
N#Cc1ccc(C(=O)NNC(=O)c2cccc(S(=O)(=O)N3CCOCC3)c2)cc1	.	.	-25	.	.	-6
CCN(CC)c1ccc(/C=N/NC(=O)c2cccc(S(=O)(=O)N3CCOCC3)c2)c(O)c1	65*	102*	110*	1	102*	75*
COc1ccc([C@@H]2C[C@H]3CN(Cc4ccccc4OC)C(=O)[C@]34CCCN24)cc1C	29	0	-8	-15	-12	-7
Cc1c(C(=O)N(Cc2ccccc2)C(C)C)oc2ccc(S(=O)(=O)N3CCOCC3)cc12	11	-1	7	-31	-2	90*
C#CCOCCOCCOCCNc1nc(N2CCN(C(=O)CCCCCCCCCCNC(=O)[C@H](CCCCN)n3cc(CCO)nn3)CC2)nc(N2CCN(C(=O)CCCCCCCCCCNC(=O)[C@H](CCCN=C(N)N)n3cc(C[C@@H](C)CC)nn3)CC2)n1	.	.	135*	.	.	63
O=C1/C(=C/c2ccncc2)Cc2ccccc21	-1	0	-7	-5	11	-9
CC1CCN(CCCNC(=O)c2cc3c(Cl)nc4ccccc4c3s2)CC1	56*	0	10	5	-2	-7
COc1cc(/C=C/C(=O)OC(C)C(=O)c2ccccc2)cc(OC)c1OC (stereo unspecified)	22	-1	-1	-10	-6	1
CN(C)S(=O)(=O)c1cccc(C(=O)Nc2ccccc2C(=O)NC2CC2)c1	.	.	5	.	.	-5
O=C(Cn1cc(Cl)c([N+](=O)[O-])n1)NCCC1=CCCCC1	41	2	6	15	9	.
CN(c1ccccc1)S(=O)(=O)c1cccc(NC(=O)c2ccc(=O)[nH]n2)c1	.	.	-4	.	.	10
COc1ccc(C(=O)Nc2cc(C)nn2-c2nc3ccccc3[nH]2)c(OC)c1	61*	0	-12	-21	2	11
CCOc1ccccc1CNC(=O)c1ccc(NC(=O)C2=CSCCO2)cc1	4	2	2	3	-2	2
SMILES	T cruzi repl	HIF act	CSC inhib	PolyA inh	Calb FLC	Beta apoptosis
COc1ccc(NC(=O)NNC(=O)c2cc3ccccc3cc2O)cc1	-4	0	7	?	86*	2
CCCCN(C)S(=O)(=O)c1ccc(C(=O)Nc2nnc(-c3ccco3)o2)cc1	29	0	27	-2	98*	-3
CC1CCCCC1NS(=O)(=O)c1ccc(S(=O)(=O)NCc2ccncc2)cc1 (stereo unspecified)	-23	0	.	8	-7	77*
C/C(=N\Nc1ccccn1)c1ccc2c(c1)OCO2	11	3	-3	7	-19	2
O=C(N/N=C/c1ccc[nH]1)c1sc2ccccc2c1Cl	69*	1	93*	-2	4	28
Cc1cccc(N2C(=O)/C(=C/c3cccnc3)SC2=S)c1	-18	0	4	-3	-19	-6
Cc1nnc(Sc2cc(C(=O)NCCCN(C)Cc3ccccc3)c3ccccc3n2)s1	64*	-1	-10	5	4	.
